Measured values reported in ChEMBL document CHEMBL1134554, “Design, synthesis, and structure-activity relationships of macrocyclic hydroxamic acids that inhibit tumor necrosis factor alpha release in vitro and in vivo” (J Med Chem, 2001).

Key:
[1] = Pharmacokinetic data in Beagle dogs at 0.74 mg/kg intravenous dose.; format: ADME, organism-based, Canis lupus familiaris; set-up: dose 0.74 mg/kg, route intravenous; settings: dog, in vivo
Procedure, shortened: (§1)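 Male beagle dogs (~10 kg), two per compound, dosed iv in 10% ethanol solution. Blood sampled before dosing and at 1, 2, 4, 6, 8, 12 and 24 h after. Plasma levels measured by LC/MS/MS after solid-phase extraction (detection limit 10 nM). Parameters reported as mean.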

Collagenase 3 = Collagenase 3 (Homo sapiens, UniProt P45452)
Neutrophil collagenase = Neutrophil collagenase (Homo sapiens, UniProt P22894); experiment: Inhibition of matrix metalloprotease-8
Matrilysin = molecular target: T1, Matrilysin (Homo sapiens, UniProt P09237); experiment: Inhibition of matrix metalloprotease-7
T1 sequence (P09237 whole entry): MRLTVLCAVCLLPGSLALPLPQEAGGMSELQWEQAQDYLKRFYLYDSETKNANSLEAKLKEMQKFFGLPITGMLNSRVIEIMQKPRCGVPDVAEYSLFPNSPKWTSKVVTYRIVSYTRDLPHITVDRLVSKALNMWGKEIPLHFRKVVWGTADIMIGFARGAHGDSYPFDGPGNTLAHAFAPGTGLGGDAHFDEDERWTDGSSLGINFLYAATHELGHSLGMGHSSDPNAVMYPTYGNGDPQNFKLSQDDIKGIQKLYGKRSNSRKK

[2] = molecular target: Matrix metalloproteinase-15 (Homo sapiens, UniProt P51511); experiment: Inhibition of matrix metalloprotease-15
[3] = Pharmacokinetic data in Beagle dogs at 0.74 mg/kg i.v. dose and 0.863 mg/kg p.o. dose; format: ADME, organism-based, Canis lupus familiaris; settings: dog, in vivo, po
Procedure, shortened: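 Male beagle dogs: iv 0.74 mg/kg in 10% ethanol (n=2), oral 0.863 mg/kg in 0.5% methocell suspension (n=2). Blood sampled to 24 h post-dose. Plasma analysed by LC/MS/MS after solid-phase extraction (detection limit 10 nM). Mean parameters given.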

[4] = molecular target: 72 kDa type IV collagenase (Homo sapiens, UniProt P08253)
[5] = molecular target: Matrix metalloproteinase-14 (Homo sapiens, UniProt P50281); experiment: Inhibition of matrix metalloprotease-14
[6] = molecular target: Matrix metalloproteinase-16 (Homo sapiens, UniProt P51512); experiment: Inhibition of matrix metalloprotease-16
Stromelysin-1 = Stromelysin-1 (Homo sapiens, UniProt P08254); experiment: Inhibition of human MMP-3.
[7] = molecular target: Disintegrin and metalloproteinase domain-containing protein 17 (Homo sapiens, UniProt P78536)
[8] = molecular target: Disintegrin and metalloproteinase domain-containing protein 17 (Sus scrofa, UniProt O77636)
Interstitial collagenase = molecular target: T2, Interstitial collagenase (Homo sapiens, UniProt P03956); experiment: In vitro inhibition of human MMP-1.
T2 sequence (P03956 whole entry): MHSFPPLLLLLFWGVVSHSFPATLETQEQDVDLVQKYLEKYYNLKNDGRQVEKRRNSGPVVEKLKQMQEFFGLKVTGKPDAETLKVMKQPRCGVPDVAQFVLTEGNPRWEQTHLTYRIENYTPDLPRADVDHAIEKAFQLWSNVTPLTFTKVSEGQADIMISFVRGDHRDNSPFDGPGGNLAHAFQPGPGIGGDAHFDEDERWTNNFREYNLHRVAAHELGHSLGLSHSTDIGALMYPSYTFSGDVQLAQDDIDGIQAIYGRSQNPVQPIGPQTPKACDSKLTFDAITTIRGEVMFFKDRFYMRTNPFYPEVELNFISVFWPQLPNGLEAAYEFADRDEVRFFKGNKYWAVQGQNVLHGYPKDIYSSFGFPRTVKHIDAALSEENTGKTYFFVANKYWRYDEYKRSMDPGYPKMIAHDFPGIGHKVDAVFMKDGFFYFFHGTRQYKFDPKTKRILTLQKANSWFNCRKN

[9] = molecular target: Matrix metalloproteinase-9 (Homo sapiens, UniProt P14780); experiment: In vitro inhibition of human MMP-9.
[10] = Maximal plasma concentration in Beagle dogs after 0.74 mg/kg intravenous dose.; format: ADME, organism-based, Canis lupus familiaris; set-up: dose 0.74 mg/kg, route intravenous; settings: dog, in vivo; procedure, shortened: as §1
[11] = Pharmacokinetic data in Beagle dogs at 0.863 mg/kg oral dose.; format: ADME, organism-based, Canis lupus familiaris; set-up: dose 0.863 mg/kg, route oral; settings: dog, in vivo
Procedure, shortened: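 Two male beagle dogs (~10 kg) given 0.863 mg/kg orally as a 0.5% methocell suspension. Blood sampled before dosing and at 1, 2, 4, 6, 8, 12 and 24 h after. Plasma levels measured by LC/MS/MS after solid-phase extraction (detection limit 10 nM). Parameters reported as mean.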

Chain of Disintegrin and metalloproteinase domain-containing protein 17 (Sus scrofa, UniProt O77636) (O77636 whole entry, the tested form may be a part): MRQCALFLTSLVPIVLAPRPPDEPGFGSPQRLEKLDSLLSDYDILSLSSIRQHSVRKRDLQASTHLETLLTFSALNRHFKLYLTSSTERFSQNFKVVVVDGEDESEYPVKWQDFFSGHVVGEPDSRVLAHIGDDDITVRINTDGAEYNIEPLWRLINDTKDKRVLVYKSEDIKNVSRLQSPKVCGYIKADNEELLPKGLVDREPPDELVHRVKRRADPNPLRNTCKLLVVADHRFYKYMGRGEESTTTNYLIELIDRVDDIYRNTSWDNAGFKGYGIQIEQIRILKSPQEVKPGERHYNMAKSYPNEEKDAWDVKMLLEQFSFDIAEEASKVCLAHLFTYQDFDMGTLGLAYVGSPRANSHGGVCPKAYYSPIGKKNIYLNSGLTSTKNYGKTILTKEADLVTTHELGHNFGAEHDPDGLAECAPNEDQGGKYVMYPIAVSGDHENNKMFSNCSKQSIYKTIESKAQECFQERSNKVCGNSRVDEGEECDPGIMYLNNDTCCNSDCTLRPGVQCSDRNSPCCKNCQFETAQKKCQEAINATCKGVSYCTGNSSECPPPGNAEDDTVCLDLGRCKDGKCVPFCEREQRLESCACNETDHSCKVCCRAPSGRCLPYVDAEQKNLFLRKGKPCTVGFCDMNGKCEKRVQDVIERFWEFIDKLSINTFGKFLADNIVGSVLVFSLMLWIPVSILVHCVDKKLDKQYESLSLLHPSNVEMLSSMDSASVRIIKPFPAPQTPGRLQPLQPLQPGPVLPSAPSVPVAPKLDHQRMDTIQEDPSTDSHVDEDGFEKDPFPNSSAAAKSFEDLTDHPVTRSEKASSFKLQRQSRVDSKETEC
Chain of 72 kDa type IV collagenase (P08253 whole entry): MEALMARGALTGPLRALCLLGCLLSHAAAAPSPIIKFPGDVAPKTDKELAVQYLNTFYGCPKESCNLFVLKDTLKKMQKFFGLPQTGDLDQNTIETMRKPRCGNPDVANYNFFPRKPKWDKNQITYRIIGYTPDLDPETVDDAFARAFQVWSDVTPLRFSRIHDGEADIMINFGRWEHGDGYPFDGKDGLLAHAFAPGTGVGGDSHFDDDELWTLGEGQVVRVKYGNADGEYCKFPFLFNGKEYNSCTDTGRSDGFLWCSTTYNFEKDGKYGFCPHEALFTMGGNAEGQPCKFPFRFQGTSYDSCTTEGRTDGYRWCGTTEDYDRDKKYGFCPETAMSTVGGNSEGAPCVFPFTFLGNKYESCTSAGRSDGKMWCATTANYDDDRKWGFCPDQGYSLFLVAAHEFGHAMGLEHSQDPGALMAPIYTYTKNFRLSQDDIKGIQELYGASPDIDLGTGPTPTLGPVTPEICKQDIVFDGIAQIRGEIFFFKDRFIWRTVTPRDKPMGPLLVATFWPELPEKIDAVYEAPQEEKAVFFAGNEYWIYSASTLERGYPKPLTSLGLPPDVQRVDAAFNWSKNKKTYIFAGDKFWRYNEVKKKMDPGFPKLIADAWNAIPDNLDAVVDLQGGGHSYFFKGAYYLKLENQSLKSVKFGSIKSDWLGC
Chain of Matrix metalloproteinase-16 (P51512 whole entry): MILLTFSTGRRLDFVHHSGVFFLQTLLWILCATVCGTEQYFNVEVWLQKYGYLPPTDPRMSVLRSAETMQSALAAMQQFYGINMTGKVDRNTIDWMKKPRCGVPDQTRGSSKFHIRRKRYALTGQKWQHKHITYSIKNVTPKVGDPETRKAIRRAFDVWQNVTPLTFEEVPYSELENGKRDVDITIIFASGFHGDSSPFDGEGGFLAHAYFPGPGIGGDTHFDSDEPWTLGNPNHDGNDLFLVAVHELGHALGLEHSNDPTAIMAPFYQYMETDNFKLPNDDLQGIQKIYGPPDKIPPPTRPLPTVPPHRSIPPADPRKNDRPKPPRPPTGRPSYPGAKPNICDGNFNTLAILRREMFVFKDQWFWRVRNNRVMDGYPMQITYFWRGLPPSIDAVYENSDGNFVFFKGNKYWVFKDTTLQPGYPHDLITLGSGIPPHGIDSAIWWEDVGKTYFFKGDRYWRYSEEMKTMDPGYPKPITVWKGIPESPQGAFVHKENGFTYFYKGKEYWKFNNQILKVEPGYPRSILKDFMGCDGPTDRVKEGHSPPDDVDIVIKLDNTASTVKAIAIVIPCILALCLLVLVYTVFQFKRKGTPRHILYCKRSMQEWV
Chain of Matrix metalloproteinase-15 (P51511 whole entry): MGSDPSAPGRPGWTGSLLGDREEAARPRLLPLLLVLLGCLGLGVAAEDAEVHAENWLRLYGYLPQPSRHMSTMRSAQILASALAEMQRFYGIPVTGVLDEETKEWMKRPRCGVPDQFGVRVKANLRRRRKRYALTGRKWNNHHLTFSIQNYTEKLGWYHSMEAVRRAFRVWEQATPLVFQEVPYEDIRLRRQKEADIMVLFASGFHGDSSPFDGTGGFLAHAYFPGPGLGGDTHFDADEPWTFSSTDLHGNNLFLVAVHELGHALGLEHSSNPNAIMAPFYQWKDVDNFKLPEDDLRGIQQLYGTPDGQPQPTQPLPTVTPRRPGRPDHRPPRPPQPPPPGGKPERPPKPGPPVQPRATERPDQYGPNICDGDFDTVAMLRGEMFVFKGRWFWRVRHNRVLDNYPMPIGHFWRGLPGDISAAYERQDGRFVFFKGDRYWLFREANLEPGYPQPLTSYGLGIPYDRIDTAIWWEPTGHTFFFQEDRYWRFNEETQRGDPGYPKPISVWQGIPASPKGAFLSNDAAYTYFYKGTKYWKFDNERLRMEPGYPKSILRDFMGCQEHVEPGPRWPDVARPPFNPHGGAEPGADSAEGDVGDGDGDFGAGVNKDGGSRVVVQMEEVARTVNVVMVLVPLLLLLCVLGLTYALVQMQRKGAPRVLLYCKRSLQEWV
Chain of Stromelysin-1 (P08254 whole entry, the tested form may be a part): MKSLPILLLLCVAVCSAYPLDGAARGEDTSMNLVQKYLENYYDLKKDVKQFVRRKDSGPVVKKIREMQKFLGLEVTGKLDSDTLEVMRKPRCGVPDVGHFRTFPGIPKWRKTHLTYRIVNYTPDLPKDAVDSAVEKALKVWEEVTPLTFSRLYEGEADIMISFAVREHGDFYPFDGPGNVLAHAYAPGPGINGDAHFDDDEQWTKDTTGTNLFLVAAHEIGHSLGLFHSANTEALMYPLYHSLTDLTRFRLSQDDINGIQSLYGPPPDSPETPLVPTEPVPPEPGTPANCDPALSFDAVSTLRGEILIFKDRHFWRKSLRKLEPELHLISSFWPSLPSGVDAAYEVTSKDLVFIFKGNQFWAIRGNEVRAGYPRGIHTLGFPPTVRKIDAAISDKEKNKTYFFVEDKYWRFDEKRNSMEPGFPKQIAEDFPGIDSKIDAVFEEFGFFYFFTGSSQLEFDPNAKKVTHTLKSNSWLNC
Chain of Matrix metalloproteinase-9 (P14780 whole entry): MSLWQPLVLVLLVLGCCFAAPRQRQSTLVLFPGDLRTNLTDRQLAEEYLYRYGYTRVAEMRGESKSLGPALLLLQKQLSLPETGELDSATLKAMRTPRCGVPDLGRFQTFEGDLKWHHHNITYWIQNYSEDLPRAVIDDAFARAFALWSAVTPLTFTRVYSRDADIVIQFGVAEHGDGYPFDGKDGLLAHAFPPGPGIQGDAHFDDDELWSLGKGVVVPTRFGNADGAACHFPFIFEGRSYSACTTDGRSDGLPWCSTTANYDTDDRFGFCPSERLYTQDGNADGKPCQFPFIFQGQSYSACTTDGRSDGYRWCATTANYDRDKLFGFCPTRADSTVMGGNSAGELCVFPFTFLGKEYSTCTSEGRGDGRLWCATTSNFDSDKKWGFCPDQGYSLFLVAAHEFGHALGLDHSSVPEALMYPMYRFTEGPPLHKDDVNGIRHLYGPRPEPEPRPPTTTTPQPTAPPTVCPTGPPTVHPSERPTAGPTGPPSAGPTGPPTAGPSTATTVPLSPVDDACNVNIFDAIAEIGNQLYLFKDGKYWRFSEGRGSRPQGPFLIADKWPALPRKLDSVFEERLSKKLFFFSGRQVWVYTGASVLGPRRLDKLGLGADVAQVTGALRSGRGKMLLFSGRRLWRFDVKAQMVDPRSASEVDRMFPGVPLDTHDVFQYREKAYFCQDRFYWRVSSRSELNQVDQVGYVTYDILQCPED
Chain of Disintegrin and metalloproteinase domain-containing protein 17 (Homo sapiens, UniProt P78536) (P78536 whole entry, the tested form may be a part): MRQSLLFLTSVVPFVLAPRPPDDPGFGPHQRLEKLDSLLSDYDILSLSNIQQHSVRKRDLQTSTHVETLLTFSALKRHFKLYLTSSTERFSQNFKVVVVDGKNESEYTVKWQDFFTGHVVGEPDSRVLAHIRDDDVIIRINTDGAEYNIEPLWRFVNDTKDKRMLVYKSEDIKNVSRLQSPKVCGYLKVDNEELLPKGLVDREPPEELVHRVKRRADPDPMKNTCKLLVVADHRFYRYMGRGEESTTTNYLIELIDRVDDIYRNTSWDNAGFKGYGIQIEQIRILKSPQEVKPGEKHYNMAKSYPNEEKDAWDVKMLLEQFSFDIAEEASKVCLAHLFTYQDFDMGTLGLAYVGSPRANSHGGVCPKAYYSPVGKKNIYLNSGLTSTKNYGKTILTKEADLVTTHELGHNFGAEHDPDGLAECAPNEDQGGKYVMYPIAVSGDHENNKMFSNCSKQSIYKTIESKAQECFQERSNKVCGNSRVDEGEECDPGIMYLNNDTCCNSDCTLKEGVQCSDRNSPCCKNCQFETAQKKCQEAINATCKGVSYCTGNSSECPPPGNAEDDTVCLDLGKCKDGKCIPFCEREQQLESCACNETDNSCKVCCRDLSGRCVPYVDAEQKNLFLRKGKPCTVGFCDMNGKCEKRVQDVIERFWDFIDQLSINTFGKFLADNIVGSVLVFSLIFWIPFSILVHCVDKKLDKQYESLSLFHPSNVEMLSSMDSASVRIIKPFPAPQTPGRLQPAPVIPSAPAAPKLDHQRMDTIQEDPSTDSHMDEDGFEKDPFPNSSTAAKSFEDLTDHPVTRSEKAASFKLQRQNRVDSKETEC

**Q.** With CNC(=O)CNC(=O)[C@@H]1Cc2ccc(cc2)OCCC[C@H](C(=O)NO)[C@@H](CC(C)C)C(=O)N1 as the molecule, how does the AUC [1] read?
**A.** 2613 ng·h/mL

**Q.** And the T1/2 [1]?
**A.** 0.81 h

**Q.** And the T max [1]?
**A.** 0.88 h

**Q.** And the clearance [1]?
**A.** 7 mL/min/kg

**Q.** And the Vd ([1]; read-out: Vss)?
**A.** 0.7 L/kg

**Q.** And the Ki (Collagenase 3)?
**A.** 0.45 nM

**Q.** What about the Ki (Neutrophil collagenase) of the same molecule?
**A.** 0.5 nM

**Q.** What about the Ki (Matrilysin) of the same molecule?
**A.** 0.8 nM

**Q.** And the Ki [2]?
**A.** 20 nM

**Q.** And the bioavailability [3]?
**A.** 11%

**Q.** What about the Ki [4] of the same molecule?
**A.** 1.1 nM

**Q.** And the Ki [5]?
**A.** 94 nM

**Q.** What about the Ki [6] of the same molecule?
**A.** 35 nM

**Q.** What about the Ki (Stromelysin-1) of the same molecule?
**A.** 14 nM

**Q.** What about the IC50 [7] of the same molecule?
**A.** 220 nM

**Q.** What about the Ki [8] of the same molecule?
**A.** 12 nM

**Q.** And the Ki (Interstitial collagenase)?
**A.** 3 nM

**Q.** And the Ki [9]?
**A.** 0.9 nM

**Q.** And the Cmax [10]?
**A.** 121 ng/mL

**Q.** And the AUC [11]?
**A.** 342 ng·h/mL

**Q.** What about the half-life [11] of the same molecule?
**A.** 1.29 h
